Measured values from ChEMBL document CHEMBL1128739, “Structure-activity relationships in the 8-amino-6,7,8,9-tetrahydro-3H-benz[e]indole ring system. 2. Effects of 8-amino nitrogen substitution on serotonin receptor binding and pharmacology” (J Med Chem, 1995).

Assays:
[1] = target: D(3) dopamine receptor (Rattus norvegicus) (UniProt P19020); assay: The compound was tested in vitro for binding affinity against cloned mammalian Dopamine receptor D3 expressed in CHO cells by, using [3H]-spiperone as radioligand; format: cell-based; conditions: concentration not given here
Method in brief: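 Cloned D3 receptor came from CHO cell membranes (20-60 μg protein). These were incubated 1 h at room temperature with [3H]spiperone (123 Ci/mmol, 0.5 nM) in 20 mM HEPES, 10 mM MgCl2, 150 mM NaCl, 1 mM EDTA, pH 7.4. Excess haloperidol defined nonspecific binding. There were 11 concentrations in duplicate. After filtration and scintillation counting, IC50 came from a one-site competition fit and Ki from Cheng-Prusoff.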

[2] = target: 5-hydroxytryptamine receptor 1B (Homo sapiens, UniProt P28222); assay: In vitro binding affinity against cloned mammalian 5-hydroxytryptamine 1D receptor beta expressed in CHO cells, by using [3H]5-HT as radioligand; format: cell-based
Method in brief: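 Membranes from CHO cells stably expressing the cloned receptor, made by mechanical disruption in ice-cold Tris/EDTA/EGTA pH 7.4 and differential centrifugation. [3H]serotonin at 1.7 nM in 50 mM Tris, 5 mM MgCl2, 0.1% ascorbic acid, pH 7.4. 11 drug concentrations in duplicate, 1 h at room temperature protected from light, then filtration. Excess serotonin defines nonspecific binding. One-site IC50 fit, Ki by Cheng-Prusoff.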

Chain of 5-hydroxytryptamine receptor 1B (P28222 whole entry): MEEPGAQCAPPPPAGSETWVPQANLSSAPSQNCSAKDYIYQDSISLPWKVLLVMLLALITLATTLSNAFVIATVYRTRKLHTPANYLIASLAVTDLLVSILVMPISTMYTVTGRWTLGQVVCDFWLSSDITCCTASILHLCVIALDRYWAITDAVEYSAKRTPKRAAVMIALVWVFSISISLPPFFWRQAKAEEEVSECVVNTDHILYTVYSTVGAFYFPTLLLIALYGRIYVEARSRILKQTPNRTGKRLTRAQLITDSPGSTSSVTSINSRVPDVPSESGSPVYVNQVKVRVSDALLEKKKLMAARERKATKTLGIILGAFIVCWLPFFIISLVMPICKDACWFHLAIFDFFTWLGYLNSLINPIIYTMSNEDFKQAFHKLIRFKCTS
Chain of D(3) dopamine receptor (Rattus norvegicus) (P19020 whole entry): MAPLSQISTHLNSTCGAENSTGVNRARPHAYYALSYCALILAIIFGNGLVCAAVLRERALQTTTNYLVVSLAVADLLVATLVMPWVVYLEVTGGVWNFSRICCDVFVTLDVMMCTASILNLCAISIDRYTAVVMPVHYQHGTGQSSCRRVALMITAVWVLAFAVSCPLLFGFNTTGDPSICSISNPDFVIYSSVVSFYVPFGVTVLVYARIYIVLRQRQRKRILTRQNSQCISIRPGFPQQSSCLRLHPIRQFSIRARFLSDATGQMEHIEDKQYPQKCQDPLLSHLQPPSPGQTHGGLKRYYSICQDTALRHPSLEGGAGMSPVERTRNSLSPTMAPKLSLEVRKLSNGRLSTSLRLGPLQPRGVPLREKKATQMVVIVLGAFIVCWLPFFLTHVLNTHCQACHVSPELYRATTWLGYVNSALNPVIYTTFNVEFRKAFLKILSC

CN(C)[C@H]1CCc2ccc3[nH]ccc3c2C1
inhibition [1]: < 45% | Ki [2]: 1690 nM
